One may read the MIC80 as the lowest concentration that inhibits either 80% of growth or 80% of the strains tested, depending on the study. Broadly, the IC50 is the midpoint of a concentration-inhibition curve.

In brackets after ≈: the same amount, converted by molar mass. Activity calls are given as the source filed them. No cut-off for these calls is given here.

We go through one compound from ChEMBL document CHEMBL4706641, “Novel Carboline Fungal Histone Deacetylase (HDAC) Inhibitors for Combinational Treatment of Azole-Resistant Candidiasis” (J Med Chem, 2021).

The subject of assay [1] is Candida albicans. The experiment in a line: Synergistic antifungal activity against Candida albicans 0304103 assessed as potentiation of fluconazole antifungal activity incubated for 48 hrs in presence of fluconazole by checkerboard microdilution assay. The assay is classed as functional, organism-based. The gist of the method: (§1)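 Checkerboard broth microdilution per CLSI M27-A3 (modified), clinical Candida isolates. Exponential cells in RPMI 1640 (MOPS-buffered) at 10³ cells/mL; fluconazole 0.25–64 μg/mL crossed with test compound 2–64 μg/mL (final). 48 h at 35 °C; OD630 read with background subtracted. MIC80 = 80% growth inhibition; FICI ≤0.5 synergy, >4 antagonism.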

Assay [2] has as its system Candida albicans. The experiment in a line: Induction of morphological changes in Candida albicans assessed as reduction in morphological conversion from yeast to hypha forms at 32 ug/ml incubated for 3 hrs by inverse fluorescence microscopy. The assay is classed as functional, organism-based. The settings on record: dose 32.0 µg/ml. The gist of the method:
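Exponential-phase C. albicans were suspended in Spider medium ([…], 2% NaHCO₃, […]) at 2 × 10⁶ cells/mL. Drugs were added alone or combined, with DMSO as control. After 3 h at 37 °C, cells were imaged by inverted fluorescence microscopy. Three independent experiments were run.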

Assay [3] concerns Candida albicans. The experiment in a line: Antifungal activity against Candida albicans 9884 incubated for 48 hrs by microdilution assay. The assay is classed as functional. The gist of the method: as §1
The subject of assay [4] is Candida albicans. The experiment in a line: Synergistic antifungal activity against Candida albicans 10061 assessed as potentiation of fluconazole antifungal activity by measuring FICI incubated for 48 hrs in presence of fluconazole by checkerboard microdilution assay. The assay is classed as functional. The gist of the method:
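Checkerboard broth microdilution per CLSI M27-A3 (modified), clinical Candida isolates. 48 h at 35 °C; OD630 read with background subtracted. MIC80 = 80% growth inhibition; FICI ≤0.5 synergy, >4 antagonism.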
In general terms: Broth dilution looks for growth in wells or tubes with falling amounts of substance.

Assay [5] relates to Candida albicans. The experiment in a line: Antifungal activity against Candida albicans 9172 incubated for 48 hrs by microdilution assay. The assay is classed as functional. The method, boiled down: as §1
In assay [6] the test system is Candida albicans. The experiment in a line: Up-regulation of MDR1 mRNA expression in Candida albicans 0304103 at 32 ug/ml incubated for 24 hrs in presence of 32 ug/ml fluconazole by RT-PCR analysis. The assay is classed as functional. The note with it: dose 32.0 µg/ml. The gist of the method: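 Cells from a 1 × 10⁶ cells/mL starting suspension were split into DMSO control, FLC 32 μg/mL, test compound 32 μg/mL and combination (32 + 32 μg/mL) groups, then incubated 24 h at 35 °C in YEPD. Total RNA was extracted and reverse-transcribed. Real-time PCR ran 40 cycles (95 °C 5 s, 60 °C 34 s). Fold change was calculated by 2^−ΔΔCt against ACT1.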

In assay [7] the target is T1, Protein deacetylase HDAC6 (Homo sapiens, UniProt Q9UBN7).
T1 sequence (Q9UBN7 whole entry): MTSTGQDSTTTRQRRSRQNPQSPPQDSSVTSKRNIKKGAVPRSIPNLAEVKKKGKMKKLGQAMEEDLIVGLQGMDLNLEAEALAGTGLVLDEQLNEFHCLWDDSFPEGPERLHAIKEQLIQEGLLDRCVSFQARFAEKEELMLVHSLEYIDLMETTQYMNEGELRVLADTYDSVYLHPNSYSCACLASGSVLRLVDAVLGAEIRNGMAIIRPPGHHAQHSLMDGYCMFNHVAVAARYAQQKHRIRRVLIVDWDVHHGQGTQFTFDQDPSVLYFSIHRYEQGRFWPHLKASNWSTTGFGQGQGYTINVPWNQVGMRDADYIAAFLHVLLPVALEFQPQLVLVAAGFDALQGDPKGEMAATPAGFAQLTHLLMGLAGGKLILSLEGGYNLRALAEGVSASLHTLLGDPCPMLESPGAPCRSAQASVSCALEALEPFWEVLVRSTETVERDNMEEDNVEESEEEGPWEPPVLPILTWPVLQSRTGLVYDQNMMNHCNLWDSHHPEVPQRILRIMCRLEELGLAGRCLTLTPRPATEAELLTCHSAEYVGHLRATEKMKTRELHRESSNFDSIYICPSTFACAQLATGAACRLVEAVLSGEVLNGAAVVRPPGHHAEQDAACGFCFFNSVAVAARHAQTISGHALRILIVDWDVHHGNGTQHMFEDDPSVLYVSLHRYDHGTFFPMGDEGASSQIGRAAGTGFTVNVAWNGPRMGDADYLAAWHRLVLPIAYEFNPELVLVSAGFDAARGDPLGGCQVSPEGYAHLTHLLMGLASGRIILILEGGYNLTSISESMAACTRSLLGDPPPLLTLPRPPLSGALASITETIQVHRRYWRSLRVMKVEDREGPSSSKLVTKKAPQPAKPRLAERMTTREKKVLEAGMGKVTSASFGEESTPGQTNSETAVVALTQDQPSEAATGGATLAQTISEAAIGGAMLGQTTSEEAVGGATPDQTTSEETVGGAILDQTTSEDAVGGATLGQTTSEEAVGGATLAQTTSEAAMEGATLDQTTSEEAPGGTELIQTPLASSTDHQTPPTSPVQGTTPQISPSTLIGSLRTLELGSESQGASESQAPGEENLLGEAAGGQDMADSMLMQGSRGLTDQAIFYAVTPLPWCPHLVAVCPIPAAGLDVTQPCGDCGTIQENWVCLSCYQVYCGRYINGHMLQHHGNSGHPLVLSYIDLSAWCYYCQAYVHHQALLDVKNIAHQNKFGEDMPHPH
The experiment in a line: Inhibition of human HDAC6 pre-incubated for 5 mins before substrate addition and measured after 30 mins by fluorescence based assay.

For assay [8], the system named is Candida albicans. The experiment in a line: Synergistic fungicidal activity against Candida albicans 0304103 assessed as potentiation of fluconazole antifungal activity at 32 ug/ml incubated for 48 hrs in presence of 64 ug/ml fluconazole by checkerboard microdilution assay. The settings on record: dose 32.0 µg/ml. The assay is classed as functional, organism-based.

Assay [9] deals with Candida albicans. The experiment in a line: Synergistic antifungal activity against Candida albicans 9172 assessed as fluconazole MIC incubated for 48 hrs in presence of fluconazole by microdilution assay (reference value: fluconazole alone MIC = >[…] ug/ml). The assay is classed as functional.
Assay [10] deals with Candida albicans. The experiment in a line: Induction of morphological changes in Candida albicans assessed as reduction in morphological conversion from yeast to hypha forms at 32 ug/ml incubated for 3 hrs in presence of 32 ug/ml fluconazole by inverse fluorescence microscopy. The assay is classed as functional, organism-based. The note with it: dose 32.0 µg/ml. The method, boiled down:
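Exponential C. albicans at 2 × 10⁶ cells/mL in Spider medium (hypha-inducing), drugs alone or combined, DMSO control; 3 h at 37 °C, then observed and photographed by inverted fluorescence microscopy. Three independent experiments.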

Assay [11] concerns Candida albicans. The experiment in a line: Synergistic antifungal activity against Candida albicans 4108 assessed as potentiation of fluconazole antifungal activity by measuring FICI incubated for 48 hrs in presence of fluconazole by checkerboard microdilution assay. The assay is classed as functional.

With `O=C(Cc1ccc(OCCCn2c3c(c4cccc(Cl)c42)CCNC3)cc1)NO`, the Activity entry in the assay with Candida albicans [1] is “Dose-dependent effect”. In addition, the outcome with Candida albicans [2] was inactive. Besides, the MIC80 is 64 µg/mL (≈ 155 µM) in the assay with Candida albicans [3], > 64 µg/mL in the assay on Candida albicans [5] and 0.5 µg/mL in the assay on Candida albicans [9]. For the same compound, the “fractional inhibitory concentration index (FICI)” value in the assay on Candida albicans [4] was determined as 0.062; with Candida albicans [11] it was 0.035. In addition, the fold change (FC) in the assay on Candida albicans [6] amounted to 8. Also, the IC50 in [7] came out at 459 nM. Further, the outcome in the assay with Candida albicans [8] and in the assay on Candida albicans [10] was Active.
